Source: PubChem
This is a sample that favours compounds with a hit; in the whole collection about 2.2% have one here.
BCLXL inh – inhibitors of human Bcl-xL, primary screen, biochemical, fluorescence polarization, HTS. Bcl-2-like protein 1 (Homo sapiens), Q07817. GST-Bcl-xL / FITC-Bim BH3 peptide fluorescence polarization. inhibition, % at 10.9 µM. 0.7% of 320,000 active;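 active = inhibition above the mean of all tested compounds plus 3 SD, cutoff set per campaign, cut at about 30% in these data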;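 also: inhibitors lower millipolarization by displacing the labeled peptide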
VIM-2 inhibitor – VIM-2 metallo-beta-lactamase inhibitors, primary screen, biochemical, epi-absorbance readout, Pseudomonas aeruginosa enzyme | purified VIM-2, nitrocefin hydrolysis, epi-absorbance fluorescence | inhibition, % at 5.6 µM | 0.89% of 290,000 active;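 active = inhibition above the mean of all tested compounds plus 3 SD, cutoff set per screening run, cut at about 7.5% in these data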;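 also: red hydrolysis product quenches plate fluorescence so inhibitors raise well fluorescence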
GLD-1 TGE inh – GLD-1/TGE RNA complex disruptors, primary screen, biochemical, fluorescence polarization | Female germline-specific tumor suppressor gld-1 (Caenorhabditis elegans), Q17339 | purified GLD-1 + fluorescein TGE RNA | inhibition, % at 5.96 µM | 0.44% of 320,000 active;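 active = percent inhibition above a per-plate cutoff, the plate mean of test compounds plus 3 SD, cut at about 30% in these data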
Target sequence (Q17339 whole entry, looked up): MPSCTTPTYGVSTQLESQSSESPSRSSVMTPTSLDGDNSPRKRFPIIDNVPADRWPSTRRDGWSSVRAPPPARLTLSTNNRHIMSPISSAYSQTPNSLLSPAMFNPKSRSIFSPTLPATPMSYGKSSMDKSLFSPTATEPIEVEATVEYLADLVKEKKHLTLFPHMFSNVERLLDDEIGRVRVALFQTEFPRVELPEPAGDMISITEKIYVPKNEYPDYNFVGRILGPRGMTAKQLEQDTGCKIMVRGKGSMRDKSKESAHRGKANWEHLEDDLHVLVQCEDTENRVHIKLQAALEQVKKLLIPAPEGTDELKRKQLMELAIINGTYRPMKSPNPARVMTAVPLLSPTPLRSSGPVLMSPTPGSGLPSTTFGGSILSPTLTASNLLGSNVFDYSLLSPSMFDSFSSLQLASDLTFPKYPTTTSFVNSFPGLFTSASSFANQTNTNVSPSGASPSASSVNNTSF
EBV gp42 block – Epstein-Barr virus gp42 inhibitors, primary screen, biochemical, uHTS, fluorescence polarization | Fluorescence polarization binding assay, mP read-out | 0.42% of 220,000 active | inhibition, % (tested at 21.74 µM) | AID 1085, 2008; in the data active = inhibition above about 50%
MEX-5 binding – MEX-5 zinc finger RNA-binding disruptors – biochemical, C. elegans, fluorescence polarization, MLPCN library, primary screen | Zinc finger protein mex-5 (Caenorhabditis elegans), Q9XUB2 | MEX-5/FITC-TCR2 RNA binding; active compounds read low | activity score (negative = inhibition of binding), % at 10 µM | 0.38% of 300,000 active | AID 1832, 2009;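 active = inhibition past about -25% in most replicates, and total fluorescence under double the plate's negative control median, limit read from the data; inconclusive = replicates evenly split on the limit, or fluorescence at least double controls; inactive = too little inhibition in most replicates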
IMP-1 inh – IMP-1 metallo-beta-lactamase inhibitors, primary screen, biochemical, epi-absorbance readout, Pseudomonas aeruginosa enzyme; metallo-beta-lactamase IMP-1 (Pseudomonas aeruginosa); 0.45% of 290,000 active; AID 1556, 2009; purified IMP-1, nitrocefin hydrolysis, epi-absorbance fluorescence; inhibition, % at 5.6 µM;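 active = inhibition above the mean plus 3 SD of all compounds in the same screening run, cut at about 4.5% in these data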
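system = purified recombinant IMP-1 beta-lactamase | amount = 0.2 nM IMP-1, as dispensed | medium = HEPES buffer pH 7.1 with ZnSO4 and Brij 35 | times = 25 °C, 15 min preincubation, 25 min reaction | detection = plate fluorescence quenching by hydrolysis product, ex 480/em 530 nm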
Hits are given with their value; n = inactive; u = inconclusive; x = no result given; + = active, no number.

SMILES	BCLXL inh	VIM-2 inhibitor	GLD-1 TGE inh	EBV gp42 block	MEX-5 binding	IMP-1 inh
O=C(/C=C/c1c(F)cccc1Cl)NCc1ccc2c(c1)OCO2	n	n	n	x	n	n
C[C@H](O)[C@H](O)[C@H]1CNc2nc(N)[nH]c(=O)c2N1	33	x	n	x	n	x
O=C(N/N=C/c1cccc(F)c1)c1cc(-c2ccco2)nc2ccccc12	n	n	n	66	n	n
Cc1ccc(S(=O)(=O)NCCC(=O)N2CCN(c3ccccc3)CC2)cc1C	x	x	n	x	x	x
CN(C)CCCCOc1ccc(Br)cc1Cl	n	n	n	n	n	24
Cc1cc(S(=O)(=O)n2[nH]c(=O)c(CCO)c2C)c(Cl)cc1Cl	67	n	n	x	n	n
O=C(CNC(=O)c1ccc(Cl)cc1Cl)OCCOc1ccccc1F	x	x	n	x	x	x
Cc1nc(NCc2cccnc2)c2c3c(sc2n1)CC(C)CC3 (stereo not drawn)	n	9.9	n	n	n	n
O=C(Nc1cccc(C(F)(F)F)c1)C1CC(=O)N(CCc2ccccc2)C1 (stereo not drawn)	n	x	n	x	x	x
CCNc1cc2oc(=O)c(CN3CCOCC3)c(C)c2cc1C	32	n	n	n	x	n
CC(=O)c1ccc(NC(=O)c2cccc(N3C(=O)c4ccccc4C3=O)c2)cc1	n	n	n	x	n	7.7
Cc1ccc(C(=O)C[n+]2cccc3cc(C)ccc32)cc1	n	n	n	n	n	n
CCCN1CCN(CCCNC(=O)c2cc3c(=O)[nH]c4ccccc4c3s2)CC1	n	10	n	n	n	n
CCn1c(=O)c2sccc2n2c(CCCC(=O)N3CCN(c4ccccn4)CC3)nnc12	n	8.8	n	x	n	n
COCCNC(=O)c1cc2c(=O)[nH]c3ccccc3c2s1	n	n	n	x	n	n
CC1(OC(=O)CCc2ccccc2)C(=O)C=C2C=C(c3ccsc3)OC=C2C1=O (stereo not drawn)	n	x	n	n	n	x
O=c1[nH]c(=O)n(C2OC(CO)C(O)C2O)cc1Br (stereo not drawn)	n	n	n	x	n	n
O=C(CCCN1C(=O)/C(=C\c2ccco2)SC1=S)Nc1ccc(O)cc1C(=O)O	39	n	n	x	n	n
COC(=O)c1cc(NC(=O)c2cccc(C(F)(F)F)c2)c(=O)oc1C	n	n	n	n	n	n
CC(C)(C)NC(=O)c1cccc2c1C(=O)c1ccccc1-2	n	n	n	n	n	n
CCC1CCCCN1CCCNC(=O)COc1cc(=O)n(C)c2ccccc12 (stereo not drawn)	n	n	n	n	n	n
Cc1cc(-c2nc3c4c5c(sc4[nH]c(=O)n3n2)CCC5)c(C)o1	n	n	n	60	n	n
O=C1c2ccccc2S(=O)(=O)N1CC(O)COc1ccc(Cl)cc1 (stereo not drawn)	n	n	n	n	n	n
COc1ccc(CNC(=O)C(C#N)c2nc3ccccc3nc2N2CCCC2)cc1 (stereo not drawn)	46	n	n	n	u	n
CC(NC(=O)COC(=O)Cc1ccc(Cl)cc1)c1ccccc1 (stereo not drawn)	x	x	n	x	x	x
SMILES	BCLXL inh	VIM-2 inhibitor	GLD-1 TGE inh	EBV gp42 block	MEX-5 binding	IMP-1 inh
COc1ccccc1NC(=O)CNC(=O)Cn1cnc2sc(C)c(C)c2c1=O	n	n	n	x	n	n
Cc1ccccc1-c1nnc2c3ccccc3c(C)nn12	n	n	n	n	n	n
CC1(C)Cc2c(c(N3CCCCC3)[nH]c(=S)c2C#N)CS1	x	n	x	n	n	8.2
Cc1ccc(C(=O)N2CCCC(N3CCN(c4ccccc4C)CC3)C2)c(=O)[nH]1 (stereo not drawn)	n	n	n	x	n	n
O=C(NCc1ccccn1)C(=O)NCC(c1ccco1)N1CCN(c2ccc(F)cc2)CC1 (stereo not drawn)	31.6	n	n	n	n	n
CCN(CC(=O)Nc1ccc(NC(C)=O)cc1)C(=O)c1ccc(=O)[nH]c1	n	n	n	x	n	n
Cn1ncc(N=Cc2c(O)ccc3ccccc23)c1C(=O)Nc1cccc(Cl)c1	31	n	n	n	n	n
O=C(CSc1nnc(NC(=O)c2ccc(F)cc2F)s1)NC1CCCC1	n	n	n	x	n	n
O=C(NC1CCN(S(=O)(=O)c2ccc(Cl)c(F)c2)CC1)c1cccnc1	n	n	n	x	n	n
CCOC(=O)COc1c(OC)cc(Cl)cc1C1Nc2ccccc2C(=O)N1c1ccccc1 (stereo not drawn)	n	n	n	n	n	n
c1cnc(SCCOc2cccc3ccccc23)nc1	n	n	n	n	n	4.8
CCn1c2ccccc2c2nnc(SCc3ccccc3)nc21	n	n	n	n	n	n
CCc1nc(SCC(=O)Nc2ccc(F)cc2)c2c(=O)n(C)c(=O)n(C)c2n1	n	n	n	x	n	n
Cc1cc2nc3ccc(N(C)C)cc3nc2cc1N	120	x	41	x	-28	x
COc1ccc(N2C(=O)C3C(C2=O)C(C(=O)c2ccc(Cl)cc2)N2CCCC32)cc1 (stereo not drawn)	n	n	n	n	n	n
CCCc1cc(NCCN(C)C)n2c(nc3ccccc32)c1C#N	n	8.3	n	x	n	n
COc1ccc(OC)c(N=Cc2c(O)c3ccccc3oc2=O)c1	n	n	n	x	-29	n
CCOC(=O)c1c(/N=C/c2ccc(O)cc2O)sc2c1CCC2	n	n	33	n	n	n
Cc1noc(C)c1S(=O)(=O)N(C)C[C@H]1Oc2ccc(NC(=O)Cc3ccccc3)cc2C(=O)N([C@H](C)CO)C[C@@H]1C	x	x	n	x	x	x
CCCn1c(=N)c(C#N)cc2c(=O)n3ccccc3nc21	n	n	n	n	n	n
COCC(C)n1c(SCC(=O)NC(=O)Nc2ccc3c(c2)OCCO3)nc2ccccc2c1=O (stereo not drawn)	n	n	n	n	n	5.5
N#CC1=C(N)SC(N)=C(C#N)C1c1ccoc1	67.2	n	n	n	n	n
COC(=O)C1=C(Nc2ccccc2NC(=O)CCCC(=O)O)CSC1	n	n	n	n	n	4.5
COc1ccc(OC)c(/C=N/N2CCN(c3ccc(Cl)cc3)CC2)c1	n	n	n	x	n	n
CCC(C)[C@H](NC(=O)N1CC(=O)Nc2ccccc21)C(=O)N1CCC(C(=O)O)CC1 (stereo partly drawn)	n	n	n	x	n	n
Cc1c(N=C2Nc3cccc4cccc2c34)c(=O)n(-c2ccccc2)n1C	n	n	n	n	-41	n
CCCN(CC(=O)Nc1ccccc1C)C(=O)CCN1C(=O)c2cccc([N+](=O)[O-])c2C1=O	n	x	n	x	n	x
COc1ccc(Br)cc1/C=N/N1C(=O)CSC1=S	n	n	n	x	n	17
CN1C2C=C3C(C#N)=C(N)C(C#N)(C#N)[C@@H](c4cccc(F)c4)[C@@H]3C1CC2 (stereo partly drawn)	30.7	n	n	n	n	n
